In ChEMBL document CHEMBL1145520, “RAS-RAF-MEK-dependent oxidative cell death involving voltage-dependent anion channels” (Nature, 2007):
Activity calls are given as the source filed them. The calls are words filed in the database; no cut-off is given here.

Experiments:
BJ [1] = assay: Antitumor activity against human BJ cells expressing TERT, LT, ST and RAS G12V mutant genes assessed as survival relative to control; format: functional
HT-1080 = assay: Antitumor activity against human HT1080 cells assessed as survival relative to control; format: functional
BJ [2] = assay: Induction of mitochondrial structural integrity loss in human BJ cells expressing TERT, LT, ST and RAS G12V mutant genes cells at 1 uM after 5 hrs; format: functional, cell-based
Outline: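 Mitochondria of BJ-TERT/LT/ST/RASV12 cells examined by transmission electron microscopy after staurosporine 1 µM for 5 h. Fixed in 2.5% glutaraldehyde in Sorenson's buffer pH 7.2, post-fixed in 1% OsO4, block-stained with tannic acid, resin-embedded. Thin sections stained with uranyl acetate and lead citrate.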

BJ [3] = assay: Induction of cytochrome c release in cytosolic fraction of human BJ cell expressing TERT, LT, ST and RAS G12V mutant genes at 1 uM; format: functional, cell-based
Outline: (§1)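 BJ-TERT/LT/ST/RASV12 cells (3 × 10^6 per dish, overnight at 37 °C, 5% CO2) treated with staurosporine 1 µM for 6 h. Cells swollen on ice 15 min in sucrose/HEPES pH 7.5 buffer, lysed through 25-gauge needle. Nuclei removed at 400g, mitochondria pelleted at 10,500g. Cytosolic supernatant and mitochondrial pellet probed for cytochrome c by western blot.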

BJ [4] = assay: Induction of cytochrome c release in mitochondrial fraction of human BJ cell expressing TERT, LT, ST and RAS G12V mutant genes at 1 uM; format: functional, cell-based; outline: as §1
BJ [5] = assay: Induction of cell death in human BJ cells expressing TERT, LT, ST and RAS G12V mutant genes cells at 9 uM; format: functional, cell-based

SMILES | Survival (BJ [1]) [%] | Survival (HT-1080) [%] | further results
COc1cccc(-c2cc(=O)c3ccccc3o2)c1N | 78 | 26 | 
N#CC(=C(/N)Sc1ccccc1N)/C(C#N)=C(\N)Sc1ccccc1N | 82 | 17 | 
CN[C@@H]1C[C@H]2O[C@@](C)([C@@H]1OC)n1c3ccccc3c3c4c(c5c6ccccc6n2c5c31)C(=O)NC4 |  |  | Activity (BJ [2]): inactive; Activity (BJ [3]): Active; Activity (BJ [4]): Active
CC(C)NC(=O)N(CCN1CCN(C(=O)COc2ccc(Cl)cc2)CC1)Cc1ccc(F)cc1 |  |  | IC50 (BJ [5]): 10 µM
